This is an account of results in ChEMBL document CHEMBL1122663, “Oligonucleotide structural parameters that influence binding of 5'-O-triphosphoadenylyl-(2'----5')-adenylyl-(2'----5')-adenosine to the 5'-O-triphosphoadenylyl-(2'----5')-adenylyl-(2'----5')-adenosine dependent endoribonuclease: chain length, phosphorylation state, and heterocyclic base” (J Med Chem, 1984).

Each structure is given as a SMILES string.

The target in test [1] is T1, 2-5A-dependent ribonuclease (Mus musculus) (UniProt Q05921).
T1 sequence (whole entry): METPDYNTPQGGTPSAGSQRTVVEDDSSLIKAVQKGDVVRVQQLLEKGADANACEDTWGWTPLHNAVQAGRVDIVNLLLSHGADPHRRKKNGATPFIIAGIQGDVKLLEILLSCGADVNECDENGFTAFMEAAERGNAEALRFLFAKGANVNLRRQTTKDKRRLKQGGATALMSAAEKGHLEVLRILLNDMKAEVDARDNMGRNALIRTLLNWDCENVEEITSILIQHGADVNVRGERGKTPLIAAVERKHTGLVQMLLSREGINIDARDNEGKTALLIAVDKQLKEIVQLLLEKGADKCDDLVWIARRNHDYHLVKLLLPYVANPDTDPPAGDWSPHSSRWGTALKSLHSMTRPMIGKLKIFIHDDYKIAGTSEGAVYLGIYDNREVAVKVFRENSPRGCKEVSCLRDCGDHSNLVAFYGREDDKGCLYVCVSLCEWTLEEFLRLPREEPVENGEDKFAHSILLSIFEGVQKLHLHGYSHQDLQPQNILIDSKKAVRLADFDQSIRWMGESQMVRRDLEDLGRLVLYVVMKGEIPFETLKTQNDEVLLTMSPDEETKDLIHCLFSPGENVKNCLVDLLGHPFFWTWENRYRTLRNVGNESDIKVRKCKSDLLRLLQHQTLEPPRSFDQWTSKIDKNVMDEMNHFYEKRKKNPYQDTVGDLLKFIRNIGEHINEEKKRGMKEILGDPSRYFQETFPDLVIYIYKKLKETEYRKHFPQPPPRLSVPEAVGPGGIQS
In words: Molar concentration required to displace 50% of the radiolabeled probe from 2-5A (Adenosine dependent endoribonuclease) in endonuclease-nitrocellulose complex. In short, it runs like this: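 Radiobinding assay of Knight et al. on the 2-5A-dependent endoribonuclease from mouse L cells. Oligomer is added against the radiolabeled probe ppp5'A2'p5'A2'p5'A2'p5'A3'[³²P]p5'C3'p. The value is the oligomer concentration that prevents 50% of the added probe from binding the endonuclease.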

For test [2], the target named is T1, 2-5A-dependent ribonuclease (Mus musculus). In words: Molar concentration needed to give 50% prevention of 2-5A (Adenosine dependent endoribonuclease).

In the case of `Nc1ncnc2c1ncn2[C@@H]1O[C@H](COP(=O)(O)O[C@@H]2[C@H](O)[C@@H](COP(=O)(O)O[C@@H]3[C@H](O)[C@@H](COP(=O)(O)OP(=O)(O)OP(=O)(O)O)O[C@H]3n3cnc4c(N)ncnc43)O[C@H]2n2cnc3c(N)ncnc32)[C@@H](O)[C@H]1O`, the Concentration in test [1] was found to be 5e-10.

For the compound `Nc1ncnc2c1ncn2[C@@H]1O[C@H](COP(=O)(O)O[C@@H]2[C@H](O)[C@@H](COP(=O)(O)O[C@@H]3[C@H](O)[C@@H](COP(=O)(O)O[C@@H]4[C@H](O)[C@@H](CO)O[C@H]4n4cnc5c(N)ncnc54)O[C@H]3n3cnc4c(N)ncnc43)O[C@H]2n2cnc3c(N)ncnc32)[C@@H](O)[C@H]1O`, the values for the Concentration in test [1] and in test [2] were 2.2e-08 and 1e-05, respectively. The corresponding values for `Nc1ncnc2c1ncn2C1O[C@H](COP(=O)(O)O[C@H]2C(n3cnc4c(N)ncnc43)O[C@H](COP(=O)(O)O[C@H]3C(n4cnc5c(N)ncnc54)O[C@H](COP(=O)(O)O[C@H]4C(n5cnc6c(N)ncnc65)O[C@H](COP(=O)(O)O[C@H]5C(n6cnc7c(N)ncnc76)O[C@H](CO)[C@H]5O)[C@H]4O)[C@H]3O)[C@H]2O)[C@@H](O)[C@H]1O` (some centres undefined) are 1.3e-08 and 7e-06. For `Nc1ncnc2c1ncn2[C@@H]1O[C@H](COP(=O)(O)O[C@@H]2[C@H](O)[C@@H](COP(=O)(O)O[C@@H]3[C@H](O)[C@@H](COP(=O)(O)O[C@@H]4[C@H](O)[C@@H](COP(=O)(O)O)O[C@H]4n4cnc5c(N)ncnc54)O[C@H]3n3cnc4c(N)ncnc43)O[C@H]2n2cnc3c(N)ncnc32)[C@@H](O)[C@H]1O` the same measures were 7e-10 and 1e-06. `Nc1ncnc2c1ncn2[C@@H]1O[C@H](COP(=O)(O)O[C@@H]2[C@H](O)[C@@H](COP(=O)(O)O)O[C@H]2n2cnc3c(N)ncnc32)[C@@H](OP(=O)(O)O)[C@H]1O` yielded a Concentration in test [1] of 4e-06. Consider `Nc1ccn(C2O[C@H](COP(=O)(O)O[C@H]3C(n4ccc(N)nc4=O)O[C@H](COP(=O)(O)O[C@H]4C(n5ccc(N)nc5=O)O[C@H](COP(=O)(O)O)[C@H]4O)[C@H]3O)[C@@H](O)[C@H]2O)c(=O)n1` (some centres undefined), for which the Concentration was 3.3e-06 in test [1] and greater than 0.0001 in test [2]. `Nc1ncnc2c1ncn2C1OC(CO)C(O)C1OP(=O)(O)OC[C@H]1OC(n2cnc3c(N)ncnc32)[C@H](O)[C@@H]1O` (some centres undefined): the Concentration in test [2] is greater than 0.001. In turn, `Nc1ncnc2c1ncn2C1O[C@H](COP(=O)(O)O[C@H]2C(n3cnc4c(N)ncnc43)O[C@H](COP(=O)(O)O[C@H]3C(n4cnc5c(N)ncnc54)O[C@H](COP(=O)(O)O[C@H]4C(n5cnc6c(N)ncnc65)O[C@H](COP(=O)(O)O[C@H]5C(n6cnc7c(N)ncnc76)O[C@H](COP(=O)(O)O[C@H]6C(n7cnc8c(N)ncnc87)O[C@H](CO)[C@H]6O)[C@H]5O)[C@H]4O)[C@H]3O)[C@H]2O)[C@@H](O)[C@H]1O` (some centres undefined) showed a Concentration in test [1] of 1.3e-08. For the compound `Nc1ncnc2c1ncn2[C@@H]1O[C@H](COP(=O)(O)O[C@@H]2[C@H](O)[C@@H](COP(=O)(O)O[C@@H]3[C@H](O)[C@@H](COP(=O)(O)O)O[C@H]3n3cnc4c(N)ncnc43)O[C@H]2n2cnc3c(N)ncnc32)[C@@H](O)[C@H]1O` (stereo in doubt; 2), the values for the Concentration in test [1] and in test [2] were 8e-10 and 1e-06, respectively. The corresponding values for `O=P(O)(O)OC[C@H]1OC(n2cnc3c(O)ncnc32)[C@H](OP(=O)(O)OC[C@H]2OC(n3cnc4c(O)ncnc43)[C@H](OP(=O)(O)OC[C@H]3OC(n4cnc5c(O)ncnc54)[C@H](O)[C@@H]3O)[C@@H]2O)[C@@H]1O` (some centres undefined) are 3.3e-06 and greater than 0.0001. For `Nc1ncnc2c1ncn2[C@@H]1O[C@H](COP(=O)(O)O[C@@H]2[C@H](O)[C@@H](COP(=O)(O)O[C@@H]3[C@H](O)[C@@H](CO)O[C@H]3n3cnc4c(N)ncnc43)O[C@H]2n2cnc3c(N)ncnc32)[C@@H](O)[C@H]1O` the same measures were 8e-07 and greater than 0.0001. For `Nc1ncnc2c1ncn2C1O[C@H](COP(=O)(O)O[C@H]2C(n3cnc4c(N)ncnc43)O[C@H](COP(=O)(O)O[C@H]3C(n4cnc5c(N)ncnc54)O[C@H](COP(=O)(O)O[C@H]4C(n5cnc6c(N)ncnc65)O[C@H](COP(=O)(O)O[C@H]5C(n6cnc7c(N)ncnc76)O[C@H](COP(=O)(O)O)[C@H]5O)[C@H]4O)[C@H]3O)[C@H]2O)[C@@H](O)[C@H]1O` (some centres undefined) the same measures were 9e-10 and 5e-07. On to `Nc1ncnc2c1ncn2[C@@H]1O[C@H](COP(=O)(O)O[C@@H]2[C@H](O)[C@@H](COP(=O)(O)O[C@@H]3[C@H](O)[C@@H](COP(=O)(O)O)O[C@H]3n3cnc4c(N)ncnc43)O[C@H]2n2cnc3c(N)ncnc32)[C@@H](O)[C@H]1O` (stereo in doubt; 11), for which the Concentration in test [1] stood at 2e-09. Turning to `O=P(O)(O)OP(=O)(O)OP(=O)(O)OCC1OC(n2cnc3c(O)ncnc32)C(OP(=O)(O)OCC2OC(n3cnc4c(O)ncnc43)C(OP(=O)(O)OC[C@H]3OC(n4cnc5c(O)ncnc54)[C@H](O)[C@@H]3O)C2O)C1O` (some centres undefined), the Concentration in test [1] is 2.6e-07; in test [2], greater than 0.00013. The corresponding values for `O=c1ccn(C2O[C@H](COP(=O)(O)O[C@H]3C(n4ccc(=O)[nH]c4=O)O[C@H](COP(=O)(O)O[C@H]4C(n5ccc(=O)[nH]c5=O)O[C@H](COP(=O)(O)O)[C@H]4O)[C@H]3O)[C@@H](O)[C@H]2O)c(=O)[nH]1` (some centres undefined) are 1.1e-06 and greater than 0.0001. For `Nc1ncnc2c1ncn2C1O[C@H](COP(=O)(O)O[C@H]2C(n3cnc4c(N)ncnc43)O[C@H](COP(=O)(O)O)[C@H]2O)[C@@H](O)[C@H]1O` (some centres undefined), the Concentration in test [1] is 2e-05; in test [2] it was greater than 0.0002. For `Nc1ncnc2c1ncn2C1O[C@H](COP(=O)(O)O[C@H]2C(n3cnc4c(N)ncnc43)O[C@H](COP(=O)(O)O[C@H]3C(n4cnc5c(N)ncnc54)O[C@H](COP(=O)(O)O[C@H]4C(n5cnc6c(N)ncnc65)O[C@H](COP(=O)(O)O[C@H]5C(n6cnc7c(N)ncnc76)O[C@H](COP(=O)(O)O[C@H]6C(n7cnc8c(N)ncnc87)O[C@H](COP(=O)(O)O)[C@H]6O)[C@H]5O)[C@H]4O)[C@H]3O)[C@H]2O)[C@@H](O)[C@H]1O` (some centres undefined), in test [1], the Concentration was determined as 1e-09. The same measure, in the same setting: in the case of `Nc1ncnc2c1ncn2[C@@H]1O[C@H](COP(=O)(O)O[C@@H]2[C@H](O)[C@@H](COP(=O)(O)O)O[C@H]2n2cnc3c(N)ncnc32)[C@@H](O)[C@H]1OP(=O)(O)O` it was 4e-07.
